ChEMBL document CHEMBL1127359, “Synthetic laminin-like peptides and pseudopeptides as potential antimetastatic agents” (1994)
Square brackets hold non-standard residues; d marks the D form. Peptide text beside a SMILES is read from it. Phe(4-NH2) = Nc1ccc(C[C@H](N)C(=O)O)cc1; Phe(4-F) = N[C@@H](Cc1ccc(F)cc1)C(=O)O

Columns and labels:
Assay type in all cases: functional, cell-based
B16-F10 [1] = test: Antimetastatic activity against HT1080 and B16F10 cells in cell attachment assay; high attachment activity with about 70% of cells attached
B16-F10 [2] = test: Antimetastatic activity against HT1080 and B16F10 cells in cell attachment assay; low attachment activity
B16-F10 [3] = test: Antimetastatic activity against HT1080 and B16F10 cells in cell attachment assay; Moderat attachment activity
Method in brief: (§1)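 Peptide dissolved in water with a drop of acetic acid and dried overnight onto culture wells (amount given is quantity dried on plastic). Wells blocked with EMEM/3% BSA 30 min at 37 °C, then EMEM/0.02% BSA. HT-1080 or B16F10 cells (4 × 10⁴) added, 1 h at 37 °C, 5% CO₂. PBS wash; attached cells fixed, stained and counted (eight fields/well) or trypsinized and Coulter-counted; duplicate wells, mean ± SD.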

B16-F10 [4] = test: Antimetastatic activity against HT1080 and B16F10 cells in cell attachment assay; Moderate attachment activity; method in brief: as §1
B16-F10 [5] = test: Antimetastatic activity against HT1080 and B16F10 cells in cell attachment assay; Low attachment activity
B16-F10 [6] = test: Antimetastatic activity against HT1080 and B16F10 cells in cell attachment assay; moderate attachment activity; method in brief: as §1
B16-F10 [7] = test: Antimetastatic activity against HT1080 and B16F10 cells in cell attachment assay; high, but not maximal, attachment activity; method in brief: as §1

## H-CYIGSRYIGSRYIGSR-NH2
B16-F10 [1]
  Activity: high attachment activity with about 70% of cells attached

## CC[C@H](C)[C@@H](CNCC(=O)N[C@@H](CO)C(=O)N[C@@H](CCCN=C(N)N)C(N)=O)NC(=O)[C@@H](N)Cc1ccc(O)cc1
B16-F10 [2]
  Activity: low attachment activity

## CC[C@H](C)[C@H](NC(=O)[C@H](N)Cc1ccc(O)cc1)C(=O)NCC(=O)N[C@@H](CO)C(=O)N[C@@H](CCCN=C(N)N)C(=O)O [LAMININ]
B16-F10 [1]
  Activity: high attachment activity with about 70% of cells attached

## CC[C@H](C)[C@H](NC[C@@H](N)Cc1ccc(O)cc1)C(=O)NCC(=O)N[C@@H](CO)C(=O)N[C@@H](CCCN=C(N)N)C(N)=O
B16-F10 [3]
  Activity: Moderat attachment activity

## CC[C@H](C)[C@H](NC(=O)[C@@H](N)Cc1ccc(F)cc1)C(=O)NCC(=O)N[C@@H](CO)C(=O)N[C@@H](CCCN=C(N)N)C(N)=O (H-[Phe(4-F)]IGSR-NH2)
B16-F10 [4]
  Activity: Moderate attachment activity

## H-FIGSR-NH2
B16-F10 [5]
  Activity: Low attachment activity

## CC[C@H](C)[C@H](NC(=O)[C@@H](N)Cc1ccc(O)cc1)C(=O)NCCN[C@@H](CO)C(=O)N[C@@H](CCCN=C(N)N)C(N)=O
B16-F10 [2]
  Activity: low attachment activity

## CC[C@H](C)[C@H](NC(=O)[C@@H](N)Cc1ccc(O)cc1)C(=O)NCC(=O)N[C@@H](CO)CN[C@@H](CCCN=C(N)N)C(N)=O
B16-F10 [5]
  Activity: Low attachment activity

## CC[C@H](C)[C@@H](C(=O)NCC(=O)N[C@@H](CO)C(=O)N[C@@H](CCCN=C(N)N)C(N)=O)N(C=O)C[C@@H](N)Cc1ccc(O)cc1
B16-F10 [6]
  Activity: moderate attachment activity

## CC[C@H](C)[C@H](NC(=O)[C@@H](N)Cc1ccc(O)cc1)C(=O)NCC(=O)N[C@@H](CO)C(=O)N[C@@H](CCCN=C(N)N)C(N)=O
B16-F10 [5]
  Activity: Low attachment activity

## CC[C@H](C)[C@H](NC(=O)[C@H](N)Cc1ccc(O)cc1)C(=O)NCC(=O)N[C@@H](CO)C(=O)N[C@@H](CCCN=C(N)N)C(N)=O
B16-F10 [5]
  Activity: Low attachment activity

## CC[C@H](C)[C@H](NC(=O)[C@@H](N)Cc1ccc(N)cc1)C(=O)NCC(=O)N[C@@H](CO)C(=O)N[C@@H](CCCN=C(N)N)C(N)=O (H-[Phe(4-NH2)]IGSR-NH2)
B16-F10 [7]
  Activity: high, but not maximal, attachment activity
